In ChEMBL document CHEMBL1687926, “14-Aminocamptothecins: their synthesis, preclinical activity, and potential use for cancer treatment” (J Med Chem, 2011):
Several values for one entry are separate records, joined by “and”; a condition that tells them apart may be missing. Identical values can stand only once.

Experiments:
[1] = Cytotoxicity against mouse bone marrow cell by CFU-GM assay; format: cell-based
How it was run: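 CFU-GM colony assay on normal human bone marrow (thawed) or mouse femoral marrow (freshly extracted). Human colonies scored after 16-18 days. IC₅₀ taken from triplicate assays.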

NCI-H69 = assay: Cytotoxicity against human H69 cells after 72 hrs by alamar blue assay; format: functional, cell-based; settings: NCI-H69, 72 h
How it was run: (§1)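 Cells seeded at 4 × 10³ per well and grown 24 h. Compounds dissolved in DMSO and diluted in medium to final concentrations, then incubated 72 h at 37 °C, 5% CO₂. Viable cells read by AlamarBlue; IC₅₀ taken as the concentration giving 50% growth inhibition.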

[2] = Cytotoxicity against human MES-SA/Dx5 cells overexpressing MDR1 after 72 hrs by alamar blue assay; format: functional, cell-based; settings: MES-SA/Dx5, 72 h; how it was run: as §1
[3] = Ratio of IC90 for mouse bone marrow cell to IC90 for human bone marrow cell; format: ADME, cell-based; settings: bone marrow cells
How it was run: (§2)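 CFU-GM colony assay in triplicate at 2 × 10⁴ cells per culture, using thawed normal human bone marrow or fresh mouse femoral marrow. Colonies were scored after 16-18 days. The IC50 or IC90 from each species gave the mouse/human ratio.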

PC-3 [4] = assay: Antitumor activity against human PC3 cells xenografted in nu/nu mouse assessed as tumor growth delay at 40 mg/kg, po QD for 5 days followed by 2 days without treatment for 2 weeks; format: functional
How it was run: (§3)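 Female nude (nu/nu) mice (males for prostate model) implanted sc in the flank with tumor cells (1 × 10⁶ for H460). Dosing began at 100-150 mm³, 10 mice/group. Oral gavage in 5% DMSO/5% Tween 80/1% CMC in water, 5 days on/2 off per cycle, 2 or 4 cycles. Volume = length×width²/2, measured twice weekly. TGI = (1 − ΔT/ΔC)×100; TGD = extra days to reach 500 mm³ versus control.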

HT-29 [5] = assay: Antitumor activity against human HT-29 cells xenografted in nu/nu mouse assessed as tumor growth inhibition at 40 mg/kg, […]; format: functional; set-up: scale not given: the % may be the effect or the level left; settings: route oral
NCI-H460 [6] = assay: Cytotoxicity against human H460 cells after 72 hrs by alamar blue assay; format: functional, cell-based; how it was run: as §1
HT-29 [7] = assay: Cytotoxicity against human HT-29 cells after 72 hrs by alamar blue assay; format: functional, cell-based; settings: HT-29, 72 h; how it was run: as §1
Mus musculus [8] = assay: Toxicity in nu/nu mouse assessed as body weight loss at 40 mg/kg, po QD for 5 days followed by 2 days without treatment for 2 weeks; format: organism-based; set-up: dose 40 mg/kg, route oral; settings: in vivo
How it was run: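 Female nude (nu/nu) mice (males for prostate model) bearing sc xenografts, dosing started at 100-150 mm³, 10/group. Oral gavage in 5% DMSO/5% Tween 80/1% CMC in water, QD 5 days on/2 off per cycle, 2 or 4 cycles. Body weight recorded twice weekly; maximum loss reported.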

NCI-H460 [9] = assay: Cytotoxicity against human H460 cells after 72 hrs by alamar blue assay in presence of 40 mg/ml HSA; format: functional, cell-based; settings: NCI-H460, 72 h
How it was run: (§4)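 H460 cells seeded at 4 × 10³ per well and grown 24 h. Compounds then cocultured with cells for 72 h at 37 °C, with or without 40 mg/mL human serum albumin. Viability read by AlamarBlue; IC₅₀ = 50% growth inhibition. Ratio compares the IC₅₀ with HSA to the IC₅₀ without.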

[10] = Half life in CD-1 mouse brain at 50 mg/kg, ip by LC/MS/MS analysis; format: ADME, organism-based; set-up: dose 50 mg/kg, route intraperitoneal
How it was run: (§5)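 CD-1 mice (~25 g) given 50 mg/kg ip in 5% DMSO/5% Tween 80 in water; three mice per time point, sampled up to 480 min. Blood taken by cardiac puncture into EDTA, then whole brain excised and homogenized in water. Proteins precipitated with ice-cold acetonitrile containing propranolol internal standard; supernatant analysed by HPLC/MS/MS.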

NCI-H460 [11] = assay: Antitumor activity against human H460 cells xenografted in nu/nu mouse assessed as tumor growth inhibition at 40 mg/kg, po QD for 5 days followed by 2days without treatment for 2 weeks; format: functional; set-up: scale not given: the % may be the effect or the level left; how it was run: as §3
HT-29 [12] = assay: Antitumor activity against human HT-29 cells xenografted in nu/nu mouse assessed as tumor growth delay at 40 mg/kg, […]; format: functional; settings: route oral
Malme-3M = assay: Cytotoxicity against human MALME-3M cells after 72 hrs by alamar blue assay; format: functional, cell-based; how it was run: as §1
LNCaP = assay: Cytotoxicity against human LNCAP cells after 72 hrs by alamar blue assay; format: functional, cell-based; how it was run: as §1
[13] = Tmax in CD-1 mouse brain at 50 mg/kg, ip by LC/MS/MS analysis; format: ADME, organism-based; set-up: dose 50 mg/kg, route intraperitoneal; how it was run: as §5
A-375 = assay: Cytotoxicity against human A375 cells after 72 hrs by alamar blue assay; format: functional, cell-based; settings: A-375, 72 h; how it was run: as §1
IGROV-1 = assay: Cytotoxicity against human IGROV1 cells after 72 hrs by alamar blue assay; format: functional, cell-based; settings: IGROV-1, 72 h; how it was run: as §1
Mus musculus [14] = assay: Toxicity in nu/nu mouse assessed as body weight loss at 40 mg/kg, po QD for 5 days followed by 4 days without treatment for 2 weeks; format: organism-based; set-up: dose 40 mg/kg, route oral; settings: in vivo
[15] = Cytotoxicity against human MESSA cells after 72 hrs by alamar blue assay; format: functional, cell-based; settings: MES-SA; how it was run: as §1
[16] = Cmax in CD-1 mouse plasma at 50 mg/kg, ip by LC/MS/MS analysis; format: ADME, organism-based; set-up: dose 50 mg/kg, route intraperitoneal; how it was run: as §5
[17] = Half life in CD-1 mouse plasma at 50 mg/kg, ip by LC/MS/MS analysis; format: ADME, organism-based; set-up: dose 50 mg/kg, route intraperitoneal; how it was run: as §5
[18] = AUC in CD-1 mouse brain at 50 mg/kg, ip by LC/MS/MS analysis; format: ADME, organism-based; set-up: dose 50 mg/kg, route intraperitoneal; how it was run: as §5
[19] = Resistance ratio of IC50 for human MES-SA/Dx5 cells overexpressing MDR1 after 72 hrs to IC50 for human MESSA cells after 72 hrs; format: functional
How it was run: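 Cytotoxicity compared in MDR1-overexpressing lines and their parental wild-type lines. 72 h exposure at 37 °C, viability by AlamarBlue, IC₅₀ at 50% growth inhibition. Resistance ratio = IC₅₀ in overexpressing line / IC₅₀ in parental line.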

NCI-H460 [20] = assay: Ratio IC50 for human H460 cells after 72 hrs in presence of 40 mg/ml HSA to IC50 for human H460 cells after 72 hrs; format: functional; how it was run: as §4
[21] = AUC in CD-1 mouse plasma at 50 mg/kg, ip by LC/MS/MS analysis; format: ADME, organism-based; set-up: dose 50 mg/kg, route intraperitoneal; how it was run: as §5
[22] = Cytotoxicity against human bone marrow cell by CFU-GM assay; format: cell-based
PC-3 [23] = assay: Cytotoxicity against human PC3 cells after 72 hrs by alamar blue assay; format: functional, cell-based; settings: PC-3, 72 h; how it was run: as §1
PC-3 [24] = assay: Antitumor activity against human PC3 cells xenografted in nu/nu mouse assessed as tumor growth inhibition at 40 mg/kg, po QD for 5 days followed by 2 days without treatment for 2 weeks; format: functional; set-up: scale not given: the % may be the effect or the level left; how it was run: as §3
DU-145 = assay: Cytotoxicity against human DU145 cells after 72 hrs by alamar blue assay; format: functional, cell-based; settings: DU-145, 72 h; how it was run: as §1
[25] = Ratio of drug level in brain to plasma in CD-1 mouse at 50 mg/kg, ip; format: ADME, organism-based; set-up: dose 50 mg/kg, route intraperitoneal; how it was run: as §5
[26] = Cmax in CD-1 mouse brain at 50 mg/kg, ip by LC/MS/MS analysis; format: ADME, organism-based; set-up: dose 50 mg/kg, route intraperitoneal; how it was run: as §5
H69AR = assay: Cytotoxicity against human H69AR cells overexpressing MRP1 after 72 hrs by alamar blue assay
SK-MEL-2 = assay: Cytotoxicity against human SK-MEL-2 cells after 72 hrs by alamar blue assay; format: functional, cell-based; settings: SK-MEL-2, 72 h; how it was run: as §1
NCI-H460 [27] = assay: Antitumor activity against human H460 cells xenografted in nu/nu mouse assessed as tumor growth delay at 40 mg/kg, po QD for 5 days followed by 2days without treatment for 2 weeks; format: functional; how it was run: as §3
[28] = Resistance ratio of IC50 for human H69AR cells overexpressing MRP1 after 72 hrs s to IC50 for human H69 cells after 72 hrs
[29] = Tmax in CD-1 mouse plasma at 50 mg/kg, ip by LC/MS/MS analysis; format: ADME, organism-based; set-up: dose 50 mg/kg, route intraperitoneal; how it was run: as §5
[30] = Ratio of IC50 for mouse bone marrow cell to IC50 for human bone marrow cell; format: cell-based; settings: bone marrow cells; how it was run: as §2

Structure (SMILES): CCc1c2c(nc3ccccc13)-c1c(N)c3c(c(=O)n1C2)COC(=O)[C@]3(O)CC
- IC50 [1]: 110 nM
- IC50 (NCI-H69): 110 nM
- IC50 [2]: 12 nM
- selectivity ratio [3]: 650
- Time (PC-3 [4]): 45 days
- Activity (HT-29 [5]): 101%
- IC50 (NCI-H460 [6]; Homo sapiens, NCI-H460, 72 h): 7 nM
- IC50 (NCI-H460 [6]; nci-h460): 12 nM
- IC50 (HT-29 [7]): 300 nM
- Activity (Mus musculus [8]): 4%
- IC50 (NCI-H460 [9]): 120 nM
- half-life [10]: 4 h
- Activity (NCI-H460 [11]): 84%
- Time (HT-29 [12]): 30 days
- IC50 (Malme-3M): 1200 nM
- IC50 (LNCaP): 120 nM
- Tmax [13]: 1 h
- IC50 (A-375): 7 nM
- IC50 (IGROV-1): 20 nM
- Activity (Mus musculus [14]): 3% and 8%
- IC50 [15]: 4 nM
- Cmax [16]: 300 ng/mL
- half-life [17]: 4.17 h
- AUC [18]: 750 ng·h/mL
- Ratio [19]: 3
- Ratio (NCI-H460 [20]): 10
- AUC [21]: 1070 ng·h/mL
- IC50 ([22]; Homo sapiens, Bone marrow cell): 620 nM
- IC90 ([22]; human, bone marrow cells): 4500 nM
- IC50 (PC-3 [23]): 24 nM
- Activity (PC-3 [24]): 107%
- IC50 (DU-145): 1200 nM
- Kp [25]: 70
- Cmax [26]: 300 ng/mL
- IC50 (H69AR): 240 nM
- IC50 (SK-MEL-2): 130 nM
- Time (NCI-H460 [27]): 14 days
- Ratio [28]: 2.2
- Tmax [29]: 1 h
- selectivity ratio [30]: 6
